In BindingDB's records for doi:10.1021/jm970020k (Eli Lilly, 1997):

Molecular target: Integrin alpha-IIb/beta-3 (Homo sapiens, UniProt P08514+P05106)
Experiment: Inhibition of the platelet GPIIb-IIIa receptor measured as ability to attenuate ADP-induced (fibrinogen-mediated) platelet aggregation in human platelet-rich plasma (PRP)
Procedure, shortened: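 Functional GPIIb-IIIa assay in human platelet-rich plasma. Aggregation was induced with ADP and depends on fibrinogen.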

Integrin alpha-IIb/beta-3, sequence (P05106 27-788 limits assumed): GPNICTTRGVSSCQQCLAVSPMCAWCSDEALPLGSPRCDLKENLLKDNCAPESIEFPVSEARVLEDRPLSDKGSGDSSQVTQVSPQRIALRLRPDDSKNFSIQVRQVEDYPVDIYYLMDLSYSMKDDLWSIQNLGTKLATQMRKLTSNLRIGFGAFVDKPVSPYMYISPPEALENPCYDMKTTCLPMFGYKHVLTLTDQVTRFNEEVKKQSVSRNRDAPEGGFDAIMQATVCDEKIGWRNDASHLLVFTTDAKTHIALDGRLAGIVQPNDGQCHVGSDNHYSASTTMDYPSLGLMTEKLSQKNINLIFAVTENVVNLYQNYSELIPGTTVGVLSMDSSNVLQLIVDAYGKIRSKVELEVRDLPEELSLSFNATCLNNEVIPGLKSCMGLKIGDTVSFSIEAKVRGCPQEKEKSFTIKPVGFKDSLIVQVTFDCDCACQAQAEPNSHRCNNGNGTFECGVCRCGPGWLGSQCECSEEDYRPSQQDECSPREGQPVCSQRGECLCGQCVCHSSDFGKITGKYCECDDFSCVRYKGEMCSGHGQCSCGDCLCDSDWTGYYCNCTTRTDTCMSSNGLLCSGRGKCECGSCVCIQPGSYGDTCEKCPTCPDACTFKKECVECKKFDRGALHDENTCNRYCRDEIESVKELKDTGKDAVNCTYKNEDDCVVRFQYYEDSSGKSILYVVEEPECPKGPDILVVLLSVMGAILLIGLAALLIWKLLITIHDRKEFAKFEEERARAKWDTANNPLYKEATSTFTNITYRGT
Integrin alpha-IIb/beta-3, sequence (P08514 32-887 limits assumed): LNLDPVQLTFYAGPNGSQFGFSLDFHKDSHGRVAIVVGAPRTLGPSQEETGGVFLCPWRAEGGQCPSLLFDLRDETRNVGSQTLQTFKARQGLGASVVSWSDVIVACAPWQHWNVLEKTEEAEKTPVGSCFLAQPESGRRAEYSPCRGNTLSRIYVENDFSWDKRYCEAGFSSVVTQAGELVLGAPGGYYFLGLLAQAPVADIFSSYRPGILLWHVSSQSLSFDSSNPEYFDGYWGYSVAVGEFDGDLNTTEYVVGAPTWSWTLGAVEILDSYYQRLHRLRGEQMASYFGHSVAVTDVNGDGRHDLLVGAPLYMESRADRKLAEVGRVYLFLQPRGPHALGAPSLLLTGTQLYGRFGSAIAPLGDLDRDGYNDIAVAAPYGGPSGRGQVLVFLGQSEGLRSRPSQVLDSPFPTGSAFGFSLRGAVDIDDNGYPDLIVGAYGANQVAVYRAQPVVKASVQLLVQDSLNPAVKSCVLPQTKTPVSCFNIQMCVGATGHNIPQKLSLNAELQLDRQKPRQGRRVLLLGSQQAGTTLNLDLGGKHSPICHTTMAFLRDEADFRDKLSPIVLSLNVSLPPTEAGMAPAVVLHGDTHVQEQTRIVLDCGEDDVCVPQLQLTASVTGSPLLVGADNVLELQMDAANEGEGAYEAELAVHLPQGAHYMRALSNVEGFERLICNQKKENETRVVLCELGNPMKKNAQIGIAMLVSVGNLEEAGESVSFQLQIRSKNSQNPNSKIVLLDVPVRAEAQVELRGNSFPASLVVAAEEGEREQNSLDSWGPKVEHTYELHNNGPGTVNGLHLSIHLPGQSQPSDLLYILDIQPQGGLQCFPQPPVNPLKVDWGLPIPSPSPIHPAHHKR
Integrin alpha-IIb/beta-3, sequence (P08514 891-1039 limits assumed): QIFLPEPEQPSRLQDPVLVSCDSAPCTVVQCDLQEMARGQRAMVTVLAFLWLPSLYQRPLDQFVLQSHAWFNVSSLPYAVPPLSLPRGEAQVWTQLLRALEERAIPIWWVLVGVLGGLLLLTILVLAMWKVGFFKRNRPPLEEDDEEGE

IC50 [µM] | Structure (SMILES)
25.3 | CCCCC(CCCCNC(=O)c1cc2cc(C(=N)N)ccc2[nH]1)CC(=O)O (stereo unspecified) [3-Butyl-7-[(5-carbamimidoyl-1H-indole-2-carbonyl)-amino]-heptanoic acid]
59 | CCCCCCC(CCCCNC(=O)c1cc2cc(C(=N)N)ccc2[nH]1)CC(=O)O (stereo unspecified) [3-{4-[(5-Carbamimidoyl-1H-indole-2-carbonyl)-amino]-butyl}-nonanoic acid]
> 100 | N=C(N)c1ccc2[nH]c(C(=O)NCCCCCC(=O)O)cc2c1 [6-[(5-Carbamimidoyl-1H-indole-2-carbonyl)-amino]-hexanoic acid]
> 100 | CCC(CCCCCNC(=O)c1cc2cc(C(=N)N)ccc2[nH]1)C(=O)O (stereo unspecified) [7-[(5-Carbamimidoyl-1H-indole-2-carbonyl)-amino]-2-ethyl-heptanoic acid]
43.7 | CC(CCCCCNC(=O)c1cc2cc(C(=N)N)ccc2[nH]1)C(=O)O (stereo unspecified) [7-[(5-Carbamimidoyl-1H-indole-2-carbonyl)-amino]-2-methyl-heptanoic acid]
5.2 | CCC(CCCCNC(=O)c1cc2cc(C(=N)N)ccc2[nH]1)CC(=O)O (stereo unspecified) [7-[(5-Carbamimidoyl-1H-indole-2-carbonyl)-amino]-3-ethyl-heptanoic acid]
2.8 | CC(CCCCNC(=O)c1cc2cc(C(=N)N)ccc2[nH]1)CC(=O)O (stereo unspecified) [7-[(5-Carbamimidoyl-1H-indole-2-carbonyl)-amino]-3-methyl-heptanoic acid]
4.9 | N=C(N)c1ccc2[nH]c(C(=O)NCCCCC(CC(=O)O)c3ccccc3)cc2c1 (stereo unspecified) [7-[(5-Carbamimidoyl-1H-indole-2-carbonyl)-amino]-3-phenyl-heptanoic acid]
2.8 | N=C(N)c1ccc2[nH]c(C(=O)NCCCCCCC(=O)O)cc2c1 [7-[(5-Carbamimidoyl-1H-indole-2-carbonyl)-amino]-heptanoic acid]
1.3 | N=C(N)c1ccc2cc(C(=O)NCCCCCCC(=O)O)[nH]c2c1 [7-[(6-Carbamimidoyl-1H-indole-2-carbonyl)-amino]-heptanoic acid]
32 | N=C(N)c1ccc2[nH]c(C(=O)NCCCC(=O)NCC(=O)O)cc2c1 [{4-[(5-Carbamimidoyl-1H-indole-2-carbonyl)-amino]-butyrylamino}-acetic acid]

Further lines, the compound ahead of its results:

Structure (SMILES) | IC50 [µM]
N=C(N)c1ccc2[nH]c(C(=O)NCc3ccc(CCC(=O)O)cc3)cc2c1 [3-(4-{[(5-Carbamimidoyl-1H-indole-2-carbonyl)-amino]-methyl}-phenyl)-propionic acid] | 39
N=C(N)c1ccc2[nH]c(C(=O)NCCC(=O)NCCC(=O)O)cc2c1 [3-{3-[(5-Carbamimidoyl-1H-indole-2-carbonyl)-amino]-propionylamino}-propionic acid] | 3.6
N=C(N)c1ccc2[nH]c(C(=O)NCC(=O)NCCCC(=O)O)cc2c1 [4-{2-[(5-Carbamimidoyl-1H-indole-2-carbonyl)-amino]-acetylamino}-butyric acid] | 50
N=C(N)c1ccc2oc(C(=O)NCCCCCC(=O)O)cc2c1 [6-[(5-Carbamimidoyl-benzofuran-2-carbonyl)-amino]-hexanoic acid] | 16
N=C(N)c1cccc(NCC(=O)NCCCCCCC(=O)O)c1 [7-[2-(3-Carbamimidoyl-phenylamino)-acetylamino]-heptanoic acid] | > 100
N=C(N)c1ccc(OCC(=O)NCCCCCCC(=O)O)cc1 [7-[2-(4-Carbamimidoyl-phenoxy)-acetylamino]-heptanoic acid] | 2.6
N=C(N)c1ccc(NCC(=O)NCCCCCCC(=O)O)cc1 [7-[2-(4-Carbamimidoyl-phenylamino)-acetylamino]-heptanoic acid] | 67
Cn1c(C(=O)NCCCCCCC(=O)O)cc2cc(C(=N)N)ccc21 [7-[(5-Carbamimidoyl-1-methyl-1H-indole-2-carbonyl)-amino]-heptanoic acid] | 7.5
CN(CCCCCCC(=O)O)C(=O)c1cc2cc(C(=N)N)ccc2[nH]1 [7-[(5-Carbamimidoyl-1H-indole-2-carbonyl)-methyl-amino]-heptanoic acid] | 3
N=C(N)c1ccc2c(c1)CC(C(=O)NCCCCCCC(=O)O)O2 (stereo unspecified) [7-[(5-Carbamimidoyl-2,3-dihydro-benzofuran-2-carbonyl)-amino]-heptanoic acid] | 3.4
Cc1c(C(=O)NCCCCCCC(=O)O)[nH]c2ccc(C(=N)N)cc12 [7-[(5-Carbamimidoyl-3-methyl-1H-indole-2-carbonyl)-amino]-heptanoic acid] | 4.1
N=C(N)c1ccc2sc(C(=O)NCCCCCCC(=O)O)cc2c1 [7-[(5-Carbamimidoyl-benzo[b]thiophene-2-carbonyl)-amino]-heptanoic acid] | 7.3
N=C(N)c1ccc2oc(C(=O)NCCCCCCC(=O)O)cc2c1 [7-[(5-Carbamimidoyl-benzofuran-2-carbonyl)-amino]-heptanoic acid] | 0.27
N=C(N)c1ccc2c(C(=O)NCCCCCCC(=O)O)[nH]nc2c1 [7-[(6-Carbamimidoyl-1H-indazole-3-carbonyl)-amino]-heptanoic acid] | 0.14
N=C(N)c1ccc2c(C(=O)NCCCCCCC(=O)O)c[nH]c2c1 [7-[(6-Carbamimidoyl-1H-indole-3-carbonyl)-amino]-heptanoic acid] | 0.65
N=C(N)c1ccc2cc(C(=O)NCCCCCCC(=O)O)oc2c1 [7-[(6-Carbamimidoyl-benzofuran-2-carbonyl)-amino]-heptanoic acid] | 7.2
N=C(N)c1ccc2[nH]c(C(=O)NCc3ccc(CC(=O)O)cc3)cc2c1 [(4-{[(5-Carbamimidoyl-1H-indole-2-carbonyl)-amino]-methyl}-phenyl)-acetic acid] | 47

Molecular target: not listed separately
Experiment: Inhibition ADP-induced (fibrinogen-mediated) platelet aggregation in human platelet-rich plasma (PRP)

Structure (SMILES) | IC50 [µM]
N=C(N)c1ccc2c(c1)cc(C(=O)NCCCCCCC(=O)O)n2Cc1ccccc1 [7-[(1-Benzyl-5-carbamimidoyl-1H-indole-2-carbonyl)-amino]-heptanoic acid] | 21
N=C(N)c1ccc2oc(C(=O)NCCCCCCCC(=O)O)cc2c1 [8-[(5-Carbamimidoyl-benzofuran-2-carbonyl)-amino]-octanoic acid] | 26.7
C#C[C@H](CC(=O)O)NC(=O)CCC(=O)Nc1ccc(C(=N)N)cc1 [(S)-3-[3-(4-Carbamimidoyl-phenylcarbamoyl)-propionylamino]-pent-4-ynoic acid] | 0.035
